Data set [1] deals with C. albicans hyphae. The experiment in a line: Propidium iodide membrane permeabilization of C. albicans hyphae. The format is cell-based, Candida albicans. An outline of the steps: (§1)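 C. albicans yeast and hyphae were exposed to FITC-tagged test peptide and stained with propidium iodide to read membrane permeabilization. Exposure was in standard antimicrobial peptide assay buffer, in the preferred growth medium (YPD for yeast, RPMI for hyphae), or in buffer plus 2.5% w/v porcine mucus. For hyphae, the assay was repeated with sodium sulfate added as an anionic charge quencher.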

For data set [2], the system named is C. albicans yeast. The experiment in a line: Propidium iodide membrane permeabilization of C. albicans yeast. Type of data set: cell-based, Candida albicans. As to conditions: 30 μM peptide. The procedure, abridged:
as §1

Data set [3] concerns representative Gram-positive and -negative bacteria. The experiment in a line: Antimicrobial activity against bacteria. Type of data set: cell-based. The note with it: CFUs and O.D. normalized to 0 μM PYY. An outline of the steps:
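Gram-positive and Gram-negative bacteria were exposed to a range of test peptide concentrations, with or without mucus, and compared with a magainin-2 reference peptide. Surviving CFUs were normalised to 0 μM peptide, and O.D. growth to wells with 0 μM peptide. Each assay was run in duplicate, three times, and analysed by ANOVA.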

Data set [4] concerns C. albicans yeast. The experiment in a line: C. albicans yeast survival. The format is cell-based, Candida albicans. As to conditions: increasing concentrations, media with or without 2.5% w/v mucin; CFU and O.D. An outline of the steps: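 C. albicans yeast were grown in YPD. They were exposed to the test peptide with or without 2.5% w/v porcine […], alongside scrambled-peptide and magainin-2 controls. Survival was read as CFUs and growth as optical density. Each assay was run in duplicate, three times.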

Data set [5] deals with C. albicans hyphae. Description: C. albicans hyphal respiration. Type of data set: cell-based, Candida albicans. As to conditions: XTT assay; increasing concentrations, with or without 2.5% w/v mucin. An outline of the steps: (§2)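 C. albicans hyphae were grown in RPMI. They were exposed to the test peptide with or without 2.5% w/v porcine […], alongside scrambled-peptide and magainin-2 controls. Read-outs were respiration by XTT tetrazolium assay, dry weight, biofilm adherence and CFUs. Each assay was run in duplicate, three times.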

The test system of data set [6] is C. albicans hyphae. Description: C. albicans hyphal growth. The format is cell-based, Candida albicans. An outline of the steps: as §2
The nature of data set [7]: Mucus vs. aqueous partitioning in vitro across 10 kDa MWCO filter. The format is physicochemical. The note with it: 10 kDa MWCO filter separating mucus and aqueous wells. An outline of the steps: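 Test peptide was added to either the mucus well or the aqueous well of a pair separated by a 10 kDa MWCO filter. Experiments were run in triplicate and repeated three times, with a t-test for comparison.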

Data set [8] relates to C. albicans hyphae on Caco-2 cells. The experiment in a line: C. albicans hyphae-GFP attachment to Caco-2 cells. The format is cell-based, Candida albicans. The note with it: 20 μM peptide, 6 hours, confluent Caco-2, vs vehicle.

On to “PYY1–36 - fluorescein isothiocyanate (FITC) tagged peptide: FITC tagged PYY1–36”, for which the “Co-localization of tagged peptide with PI signal” value with C. albicans hyphae [1] (FITC-tagged peptide, fluorescence microscopy) was “co-localized with the PI signal within hyphae”.
In the case of “PYY1–36: unmodified, full length peptide YY expressed by Paneth cells”, the “Concentration at which permeabilization of hyphae was observed (PI)” value with C. albicans hyphae [1] (hyphae induced in presence of 2.5% w/v porcine mucin, propidium iodide) came out at 30 µM. Also, the “Peptide-induced permeability (PI) in presence of sodium sulfate” value in the data set with C. albicans hyphae [1] (sodium sulfate as anionic quencher of cationic charge) is “reduced”. Besides, the “Permeabilization of yeast (PI)” value with C. albicans yeast [2] is recorded as “unaffected”. Further, in data set [3], the “Antimicrobial activity against Gram-positive and -negative bacteria” value is on record as “less activity compared with more effective magainin-2”. Besides, the “Effect on yeast numbers or density” value in the data set on C. albicans yeast [4] is given as “did not affect”. The “Effect on hyphal respiration” value with C. albicans hyphae [5] is on record as “decrease in hyphal respiration”. In addition, the “Shape of dose-response in biofilm and colony forming units” value in the data set on C. albicans hyphae [6] (2.5% w/v mucin present) is “sigmoidal dose-response curve”. Moreover, in the data set on C. albicans hyphae [6] (aqueous (RPMI) buffer), the “Concentration of peak effect (biphasic dose-response)” value is listed as ~ 30 μM. In addition, the “Concentration of loss of activity (biphasic dose-response)” value in the data set with C. albicans hyphae [6] (aqueous (RPMI) buffer, attributed to self-aggregation) amounted to 100 µM. In the data set with C. albicans hyphae [6] (aqueous conditions, biofilm adherence), the “Concentration at which biofilm formation was significantly reduced” value lay in the range of 20 to 50 µM. Also, in the data set on C. albicans hyphae [6] (aqueous conditions, dry weight), the “Concentration at which hyphal growth was significantly reduced” value was 20 to 50 µM. Further, the “Partitioning between mucus and aqueous compartments” value in data set [7] is recorded as “preferentially partitions into mucus”. For the same substance, the “Numbers of hyphae attached to Caco-2 cells” value in data set [8] is “significantly reduced”.
Regarding “PYY3–36: circulating endocrine form, formed by removal of two N-terminal amino acids by DPP-IV [reference compound]”, the “Permeabilization / disruption of hyphae (PI), in words” value in the data set on C. albicans hyphae [1] (propidium iodide, compared with PYY1–36 (native L-isoform)) is “Less pronounced permeabilization”. The “Effect on hyphal respiration” value in the data set with C. albicans hyphae [5] is given as “less activity”. Moreover, the Effect on biofilm result in the data set with C. albicans hyphae [6] (biofilm adherence) is on record as “No differences”.
Turning to magainin-2 [reference compound], in data set [3], the “Antimicrobial activity against Gram-positive and -negative bacteria” value is “more effective”.

For the origin of these results see PMC10876062 (Science (New York, N.Y.), 2023).
